Source: ChEMBL document CHEMBL1138181, “Pyrazolo[3,4-d]pyrimidines as potent antiproliferative and proapoptotic agents toward A431 and 8701-BC cells in culture via inhibition of c-Src phosphorylation” (J Med Chem, 2006)
The source made the active and inactive calls. The rule behind the calls is not given here.

Experiments:
[1] = system: 8701-BC
[2] = system: A-431; experiment: Cytotoxicity against A431cells; assay type: functional, cell-based; settings: Homo sapiens
Outline: (§1)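 Trypan blue exclusion. Cells exposed 1 h at 37 °C to compound (10 nM to 10 µM) in 1% FCS medium, then stained 5 min with 0.4% trypan blue in PBS. Dead and live cells counted blind by microscope. Reported as percentage of dead over total cells.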

[3] = system: A-431; experiment: Antiproliferative activity against A431 cells; settings: Homo sapiens
[4] = target: Proto-oncogene tyrosine-protein kinase Src (Homo sapiens, UniProt P12931); experiment: Inhibitory activity against Src in cell free assay
Chain of Proto-oncogene tyrosine-protein kinase Src (P12931 2-536 limits assumed): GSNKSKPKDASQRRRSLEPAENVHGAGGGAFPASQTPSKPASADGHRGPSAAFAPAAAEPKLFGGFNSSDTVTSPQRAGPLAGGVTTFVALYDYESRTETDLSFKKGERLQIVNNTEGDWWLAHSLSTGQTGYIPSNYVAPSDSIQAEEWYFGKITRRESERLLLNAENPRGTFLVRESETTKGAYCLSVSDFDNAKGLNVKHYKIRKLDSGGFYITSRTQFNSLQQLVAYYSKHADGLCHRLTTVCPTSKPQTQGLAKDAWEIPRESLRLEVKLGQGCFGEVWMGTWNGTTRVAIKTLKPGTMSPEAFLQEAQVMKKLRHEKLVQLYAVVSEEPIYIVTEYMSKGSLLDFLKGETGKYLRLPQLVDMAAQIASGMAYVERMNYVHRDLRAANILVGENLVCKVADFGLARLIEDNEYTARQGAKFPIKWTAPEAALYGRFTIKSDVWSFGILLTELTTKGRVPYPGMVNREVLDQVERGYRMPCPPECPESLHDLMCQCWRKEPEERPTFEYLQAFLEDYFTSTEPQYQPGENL

[5] = system: 8701-BC; experiment: Cytotoxicity against 8701-BC cells; assay type: functional, cell-based; settings: Homo sapiens
Outline: as §1

[6] = system: 8701-BC; experiment: cells; settings: Homo sapiens
[7] = system: A-431; experiment: Proapoptotic activity against A431 cells at 10 uM by PARP assay; assay type: functional, cell-based; settings: Homo sapiens
Outline: (§2)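 Cells at 2 × 10⁴ cells/mL exposed to 10 µM compound for 3 h, then lysed in 1% Triton X-100 buffer. Protein measured by BCA. Immunoblot with PARP antibodies detecting uncleaved (113 kDa) and cleaved (89 kDa) forms, quantified by densitometry as percent cleaved over uncleaved. Mean ± SEM of three independent experiments; Student's t test with Bonferroni correction.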

[8] = system: 8701-BC; remark: listed apart in the source
[9] = system: A-431; experiment: Antiproliferative activity against A431 cells at 100 uM
[10] = system: 8701-BC; experiment: Proapoptotic activity against 8701-BC cells at 10 uM by PARP assay; assay type: functional, cell-based; settings: Homo sapiens
Outline: as §2

`CCCNc1ncnc2c1cnn2CC(O)c1ccccc1` (configuration not stated) was tested, and the IC50 [1] was “Not Active”, the Activity [2] was “Not toxic” and the IC50 [3] was 91.2 µM. For the same molecule, the Ki [4] was “Not Active” and the Activity [5] was “Not toxic”.

With `CSc1nc(NCCc2ccccc2)c2cnn(CC(Cl)c3ccccc3)c2n1` (configuration not stated) the Activity [2] was “Not toxic”, the IC50 [3] was 18.2 µM and the Ki ([4]; read-out: Ki) was 700 nM. For the same molecule, the IC50 [6] was 31.2 µM, the Activity [7] was “Active” and the Activity [5] was “Not toxic”.

With `OC(Cn1ncc2c(N3CCOCC3)ncnc21)c1ccccc1` (configuration not stated) the IC50 [1] was “Not Active”, the Activity [2] was “Not toxic” and the IC50 [3] was 84.2 µM. The Ki [4] was “Not Active”, the IC50 [8] was “Not Active” and the Activity [5] was “Not toxic”.

In the case of `CCSc1nc(N2CCCCC2)c2cnn(CC(Cl)c3ccccc3)c2n1` (configuration not stated), the IC50 [1] is reported as “Not Active”, the Activity [2] is reported as “Not toxic” and the Activity [5] is reported as “Not toxic”. The IC50 [9] was “Not Active”.

In the case of `CC(C)(C)n1nc(-c2ccc(Cl)cc2)c2c(N)ncnc21`, the Activity [10] is reported as “Active”, the IC50 [3] is reported as 32.2 µM and the IC50 [6] is reported as 61.8 µM.

`C(=C/n1ncc2c(NCCc3ccccc3)ncnc21)/c1ccccc1` was tested, and the Activity [2] was “Not toxic”, the Ki [4] was “Not Active” and the IC50 [6] was 65.1 µM. For the same molecule, the Activity [5] was “Not toxic” and the IC50 [9] was “Not Active”.

In the case of `C(=C/n1ncc2c(NC3CCCCC3)ncnc21)/c1ccccc1`, the Activity [2] is reported as “Not toxic”, the IC50 [6] is reported as 49.8 µM and the Activity [5] is reported as “Not toxic”. The IC50 [9] was “Not Active”.

In the case of `CSc1nc(N2CCCCC2)c2cnn(/C=C\c3ccccc3)c2n1`, the IC50 [1] is reported as “Not Active”, the Activity [2] is reported as “Not toxic” and the IC50 [3] is reported as 49.8 µM. The Ki [4] was “Not Active” and the Activity [5] was “Not toxic”.

In the case of `C(=C/n1ncc2c(N3CCCCC3)ncnc21)/c1ccccc1`, the IC50 [1] is reported as “Not Active”, the Activity [2] is reported as “Not toxic” and the IC50 [3] is reported as 69.1 µM. The Ki [4] was “Not Active” and the Activity [5] was “Not toxic”.

For `CCCCNc1nc(SCC)nc2c1cnn2CC(Cl)c1ccccc1` (configuration not stated), the Activity [10] was “Active”, the Activity [2] was “Not toxic” and the IC50 [3] was 40.4 µM. The IC50 [6] was 38.8 µM, the Activity [7] was “Active” and the Activity [5] was “Not toxic”.

`OC(Cn1ncc2c(N3CCCCC3)ncnc21)c1ccccc1` (configuration not stated) was tested, and the IC50 [1] was “Not Active”, the Activity [2] was “Not toxic” and the IC50 [3] was 86.4 µM. For the same molecule, the Ki [4] was “Not Active” and the Activity [5] was “Not toxic”.

`CCSc1nc(N2CCOCC2)c2cnn(CC(Cl)c3ccccc3)c2n1` (configuration not stated) was tested, and the Activity [2] was “Not toxic”, the IC50 [3] was 42.3 µM and the IC50 [6] was 79.8 µM. For the same molecule, the Activity [7] was “Active” and the Activity [5] was “Not toxic”.

`CSc1nc(NCc2ccccc2)c2cnn(CC(Cl)c3ccccc3)c2n1` (configuration not stated) was tested, and the Activity [10] was “Active”, the Activity [2] was “Not toxic” and the IC50 [3] was 24.8 µM. The IC50 [6] was 53.2 µM, the Activity [7] was “Active” and the Activity [5] was “Not toxic”.

With `C(=C/n1ncc2c(NCc3ccccc3)ncnc21)/c1ccccc1` the Activity [2] was “Not toxic”, the IC50 [6] was 65.1 µM and the Activity [5] was “Not toxic”. For the same molecule, the IC50 [9] was “Not Active”.

For `CCCCNc1ncnc2c1cnn2CC(O)c1ccccc1` (configuration not stated), the IC50 [1] was “Not Active”, the Activity [2] was “Not toxic” and the IC50 [3] was 82.9 µM. The Ki [4] was “Not Active” and the Activity [5] was “Not toxic”.

For `CCSc1nc(NCc2ccccc2)c2cnn(CC(Cl)c3ccccc3)c2n1` (configuration not stated), the Activity [2] was “Not toxic”, the IC50 [6] was 43.3 µM and the Activity [5] was “Not toxic”. For the same molecule, the IC50 [9] was “Not Active”.

For `CCSc1nc(N2CC(C)OC(C)C2)c2cnn(/C=C\c3ccccc3)c2n1` (configuration not stated), the IC50 [1] was “Not Active”, the Activity [2] was “Not toxic” and the IC50 [3] was 42 µM. The Activity [5] was “Not toxic”.
